This note sets out measurements from ChEMBL document CHEMBL4196230, “Design, Synthesis, and Blood-Brain Barrier Transport Study of Pyrilamine Derivatives as Histone Deacetylase Inhibitors” (ACS Med Chem Lett, 2018).

Activity calls are given as the source filed them. The rule behind the calls is not given here.

The target of data set [1] is T1, Protein deacetylase HDAC6 (Mus musculus) (UniProt Q9Z2V5).
T1 sequence (whole entry): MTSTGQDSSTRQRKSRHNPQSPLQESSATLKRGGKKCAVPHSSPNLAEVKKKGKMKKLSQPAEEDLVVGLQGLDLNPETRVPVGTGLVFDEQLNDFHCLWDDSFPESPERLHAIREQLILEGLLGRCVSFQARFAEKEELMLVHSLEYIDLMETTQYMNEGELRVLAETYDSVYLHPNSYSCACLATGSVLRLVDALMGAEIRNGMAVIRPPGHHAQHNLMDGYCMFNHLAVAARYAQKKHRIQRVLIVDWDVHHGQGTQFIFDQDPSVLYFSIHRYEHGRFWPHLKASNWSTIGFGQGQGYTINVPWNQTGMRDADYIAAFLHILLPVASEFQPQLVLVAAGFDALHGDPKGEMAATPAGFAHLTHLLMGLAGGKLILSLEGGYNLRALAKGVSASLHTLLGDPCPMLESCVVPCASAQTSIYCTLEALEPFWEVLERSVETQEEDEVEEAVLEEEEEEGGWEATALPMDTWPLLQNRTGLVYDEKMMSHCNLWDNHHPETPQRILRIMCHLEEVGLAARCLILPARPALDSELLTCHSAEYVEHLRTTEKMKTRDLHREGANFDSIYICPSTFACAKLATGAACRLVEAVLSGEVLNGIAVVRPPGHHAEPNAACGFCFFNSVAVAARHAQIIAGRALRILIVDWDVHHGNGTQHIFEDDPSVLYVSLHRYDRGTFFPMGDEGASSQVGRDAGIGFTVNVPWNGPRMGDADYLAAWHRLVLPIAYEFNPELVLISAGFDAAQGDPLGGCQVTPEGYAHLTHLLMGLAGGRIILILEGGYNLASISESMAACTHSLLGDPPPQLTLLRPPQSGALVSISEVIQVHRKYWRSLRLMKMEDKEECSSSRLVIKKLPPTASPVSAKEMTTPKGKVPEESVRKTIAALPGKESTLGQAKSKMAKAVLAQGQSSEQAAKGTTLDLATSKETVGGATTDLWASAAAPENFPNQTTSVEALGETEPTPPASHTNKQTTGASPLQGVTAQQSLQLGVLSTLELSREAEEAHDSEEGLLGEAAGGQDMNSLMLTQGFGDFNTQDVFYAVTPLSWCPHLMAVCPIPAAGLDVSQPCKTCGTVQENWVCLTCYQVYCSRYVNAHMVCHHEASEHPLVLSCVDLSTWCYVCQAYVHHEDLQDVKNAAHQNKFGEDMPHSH
The data set is described as follows: Inhibition of mouse HDAC6 expressed in 293T cells at 100 uM using Ac-KGLGK(Ac)-MCA as substrate measured after 30 mins by fluorescence assay relative to control.

Data set [2] can be described thus: Substrate activity at PYSOCA in human CMEC/D3 cells assessed as transporter-mediated drug uptake measured for 2 mins at 37degC in presence of pyrilamine. Format: ADME, cell-based.
A short description of data set [3]: Substrate activity at PYSOCA in human CMEC/D3 cells assessed as transporter-mediated drug uptake measured for 2 mins at 37degC in presence of diphenhydramine. The format is ADME, cell-based. The gist of the method: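 Uptake by hCMEC/D3 cells was measured at various substrate concentrations, at 37 °C for 2 min, with or without diphenhydramine (100 µM). Data were analysed by Michaelis-Menten and Lineweaver-Burk plots using nonlinear least-squares regression (Eqs. 1 and 2). Mean ± S.E., n = 4.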

Data set [4] can be described thus: Substrate activity at PYSOCA in human CMEC/D3 cells assessed as transporter-mediated drug uptake measured for 2 mins at 37degC in presence of memantine. Format: ADME, cell-based.
Data set [5] in a line: Substrate activity at PYSOCA in human CMEC/D3 cells assessed as transporter-mediated drug uptake measured for 2 mins at 37degC in presence of varenicline. Format: ADME, cell-based.
Data set [6] has as its target Histone deacetylase (Homo sapiens) (UniProt Q13547+O15379+Q9UBN7+Q92769+Q9UQL6+Q8WUI4+Q9BY41+Q96DB2+P56524+Q9UKV0+Q969S8). The following applies: at 10 µM.
Data set [7] is described as follows: Substrate activity at PYSOCA in human CMEC/D3 cells assessed as transporter-mediated drug uptake measured for 2 mins at 37degC in presence of clonidine. The format is ADME, cell-based.
Data set [8] in a line: Substrate activity at PYSOCA in human CMEC/D3 cells assessed as transporter-mediated drug uptake clearance assessed per mg protein at 37degC. The format is ADME, cell-based. The gist of the method:
(§1)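 Uptake by hCMEC/D3 cells followed over time at 37 °C or 4 °C. Clearance was calculated from the initial linear slope, expressed per mg protein. Mean ± S.E., n = 4.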

The nature of data set [9]: Substrate activity at PYSOCA in human CMEC/D3 cells assessed as transporter-mediated drug uptake clearance assessed per mg protein at 4degC measured after 30 mins. Format: ADME, cell-based. The following applies: 0.5 h. The gist of the method: as §1
Data set [10] in a line: Substrate activity at PYSOCA in human CMEC/D3 cells assessed as transporter-mediated drug uptake measured for 2 mins at 37degC in presence of MPP+. The format is ADME, cell-based.
Data set [11] is described as follows: Substrate activity at PYSOCA in human CMEC/D3 cells assessed as transporter-mediated drug uptake measured for 2 mins at 37degC in presence of tramadol. The format is ADME, cell-based.
A short description of data set [12]: Substrate activity at PYSOCA in human CMEC/D3 cells assessed as transporter-mediated drug uptake measured for 2 mins at 37degC in presence of L-carnitine. Format: ADME, cell-based.
Data set [13] can be described thus: Substrate activity at PYSOCA in human CMEC/D3 cells assessed as transporter-mediated drug uptake measured for 2 mins at 37degC in presence of choline. Format: ADME, cell-based.
Data set [14] can be described thus: Substrate activity at PYSOCA in human CMEC/D3 cells assessed as transporter-mediated drug uptake measured for 2 mins at 37degC in presence of TEA. The format is ADME, cell-based.
Data set [15] can be described thus: Substrate activity at PYSOCA in human CMEC/D3 cells assessed as transporter-mediated drug uptake measured for 2 mins at 37degC in presence of decynium-22. Format: ADME, cell-based.

Regarding `CC(/C=C/C(=O)NO)=C\[C@@H](C)C(=O)c1ccc(N(C)C)cc1`, the inhibition in data set [1] came out at 98%.

As to `COc1ccc(CN(CCN(C)C)c2ccc(C(=O)Nc3cc(-c4ccccc4)ccc3N)cn2)cc1`, in data set [1], the inhibition came to 14%.

In the case of `COc1ccc(CN(CCN(C)C)c2ccc(C(=O)Nc3cc(-c4cccs4)ccc3N)cn2)cc1`, the inhibition in data set [1] amounted to 15%.

In the case of `COc1ccc(CN(CCN(C)C)c2ccc(C(=O)Nc3cc(I)ccc3N)cn2)cc1`, in [1], the inhibition turned out to be 16%.

As for `COc1ccc(CN(CCN(C)C)c2ccc(C(=O)Nc3cc(Br)ccc3N)cn2)cc1`, the inhibition in data set [1] was determined as 21%.

In data set [1], `COc1ccc(CN(CCN(C)C)c2ccc(C(=O)Nc3cc(Cl)ccc3N)cn2)cc1` returned an inhibition of 7%.

Turning to `COc1ccc(CN(CCN(C)C)c2ccc(C(=O)Nc3cc(-c4ccco4)ccc3N)cn2)cc1`, the inhibition in data set [1] was determined as 15%.

On to `CC(=O)Nc1ccc(C(=O)Nc2ccccc2N)cc1` [TACEDINALINE], for which, in data set [1], the inhibition was 18%. The result in data set [2], in data set [3], in data set [4], in data set [5], in data set [7] and in [9] was Active. The result in data set [10], in data set [11], in data set [12], in data set [13], in data set [14] and in [15] was Active. Further, the inhibition result in data set [6] is “Active”. For the same molecule, the CL in data set [8] is 1.26 µL/min.
